From PMC3594512 (Bioorganic & medicinal chemistry, 2013)
Entries after “also recorded” stand apart in the source; their conditions may differ.

Experiments:
human H69 = conditions: relative to NQVANHQ-NH2; due to non-specific binding, ref [15b]; cited from earlier work
H69 RNA = conditions: relative to NQVANHQ-NH2 (1:1), ref [15b]; cited from earlier work
[1] = TentaGel bead control with free fluorescein; assay type: binding; conditions: peptide on TentaGel beads; fluorescence microscopy
Procedure, shortened: (§1)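 Peptide beads were washed free of DMF, blocked 3 h in SuperBlock (PBS, 0.05% Tween-20) and rinsed with water. About 10–12 beads were shaken with fluorescent probe for 24 h at 4 °C, with fresh probe added for repeated cycles. Beads were then water-washed and viewed by fluorescence microscopy. Peptide-free beads set background. Labelled RNAs were gel-purified (20% denaturing PAGE), stored in 10 mM HEPES pH 7.4 and renatured.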

[2] = test system: F-18S RNA (human A-site rRNA); assay: TentaGel bead fluorescence assay with F-18S RNA; assay type: binding; conditions: peptide on TentaGel beads; fluorescence microscopy
Procedure, shortened: as §1

F-TAR RNA = assay: TentaGel bead fluorescence assay with F-TAR RNA; assay type: binding; conditions: peptide on TentaGel beads, fluorescence microscopy
[3] = test system: F-H69 (fluorescein-labeled Ψm^3ΨΨ); assay: Quantum dot; assay type: binding, E. coli; conditions: Qdot analysis; 1 nM F-H69, 1 nM Qdot 655, 16 h at 4 °C
Procedure, shortened: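 F-H69 was pre-incubated 1 h at 4 °C with anti-fluorescein Qdot 655, then with beads 16 h at 4 °C. Washes: PBS, SuperBlock, then 0.005% TX-100. Per-bead Qdot (em 655 nm) and fluorescein (em 521 nm) pixel intensities (1–255) taken at predefined exposures. Peptide-free beads served as control.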

| Substance | selectivity with human H69 (human H69) | stoichiometry with H69 (H69 RNA) | on-bead interaction with free fluorescein [1] | on-bead interaction with F-18S RNA [2] | on-bead interaction with F-TAR RNA (F-TAR RNA) | on-bead interaction with F-TAR RNA (F-TAR RNA; listed as STYSTVS) | bead intensity compared with STYTSVS beads [3] |
| --- | --- | --- | --- | --- | --- | --- | --- |
| neomycin | lower selectivity with human H69 | higher stoichiometries | – | – | – | – | – |
| STYTSVS | – | – | do not show any fluorescence | do not show any fluorescence | with the exception those containing STYTSVS and F-TAR RNA | showed interaction | – |
| NQVANHQ | – | – | do not show any fluorescence | did not show any interaction; also recorded: do not show any fluorescence | did not show any interaction; also recorded: do not show any fluorescence | – | higher than STYTSVS beads |
